Data set [1] relates to Mus musculus. Description: Antiinflammatory activity in DNFB-induced ICR mouse model of auricle edema assessed as inhibition of ear swelling at 5 mg/kg, ig administered once daily for 6 days followed by 1% DNFB solution applied on right ear measured after 24 hrs relative to untreated control. The data set is classed as functional. As to conditions: po. The method, boiled down: (§1)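 Male ICR mice, 18-22 g, randomized by weight, 6 per group. Dosed by intragastric route once daily for 6 days; saline given to normal and model groups. Right ear coated with 10 uL 1% DNFB (DNFB in acetone/olive oil); left ear received acetone/olive oil only. Mice killed 24 h later and both ears weighed. Swelling = right minus left ear weight; inhibition calculated versus model control.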

Data set [2] has as its system Mus musculus. The experiment in a line: Antiinflammatory activity in DNFB-induced ICR mouse model of auricle edema assessed as inhibition of ear swelling at 0.5 mg/kg, ig administered once daily for 6 days followed by 1% DNFB solution applied on right ear measured after 24 hrs relative to untreated control. Conditions: po. The data set is classed as functional. The method, boiled down: as §1

A short description of data set [3]: Inhibition of soyabean 15-LOX preincubated for 5 mins followed by susbtrate addition measured after 10 mins by colorimetric method. Also on record: species or system Glycine max. The method, boiled down: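 Soybean lipoxygenase assessed with a commercial lipoxygenase assay kit, following the kit instructions. IC50 values determined.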
In another data set the test system is RAW264.7. Description: Cytotoxicity against mouse RAW264.7 cells assessed as cell viability up to 50 uM after 24 hrs by MTT assay. The class given is cell-based. Conditions: raw264.7, 24 h. The procedure, abridged: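 RAW264.7 cells (ATCC), about 1.0×10^5 cells/ml, were held 2 h in serum-free medium at 37°C, 5% CO2. The supernatant was replaced with RPMI 1640 containing compound at 0, 5, 10, 20, 30, 40 or 50 μM for 24 h. MTT (5 mg/mL stock) was added for the final 4 h. Formazan was dissolved in DMSO and OD570 read. Survival was compared with blank.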
(Formazan colour is commonly taken as a measure of viable cells.)

Data set [4] addresses T1, Prostaglandin G/H synthase 1 (Ovis aries, UniProt P05979).
T1 sequence (P05979 whole entry): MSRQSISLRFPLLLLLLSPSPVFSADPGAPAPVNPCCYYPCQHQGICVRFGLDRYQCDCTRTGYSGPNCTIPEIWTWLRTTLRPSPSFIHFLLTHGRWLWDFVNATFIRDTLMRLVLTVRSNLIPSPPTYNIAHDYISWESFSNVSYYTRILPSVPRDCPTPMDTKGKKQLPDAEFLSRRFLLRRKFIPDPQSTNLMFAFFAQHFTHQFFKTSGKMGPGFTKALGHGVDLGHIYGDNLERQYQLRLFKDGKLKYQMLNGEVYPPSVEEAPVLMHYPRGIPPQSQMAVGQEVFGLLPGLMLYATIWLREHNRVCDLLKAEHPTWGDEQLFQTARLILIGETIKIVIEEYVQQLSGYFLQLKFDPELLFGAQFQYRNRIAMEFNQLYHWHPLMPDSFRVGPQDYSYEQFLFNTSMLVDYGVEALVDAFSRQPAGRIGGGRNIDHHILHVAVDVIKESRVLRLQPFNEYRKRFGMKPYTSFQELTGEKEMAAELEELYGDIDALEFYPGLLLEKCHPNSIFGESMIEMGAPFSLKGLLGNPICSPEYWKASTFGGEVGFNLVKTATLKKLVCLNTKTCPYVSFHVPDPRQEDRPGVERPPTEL
Description: Inhibition of ovine COX-1 using arachidonic acid as substrate incubated for 5 mins by fluorescence-based assay. The procedure, abridged: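 COX-1 fluorometric inhibitor-screening kit. Assay buffer, COX-1 cofactor and arachidonic acid were combined with test compound and incubated 5 min at 37 °C. Inhibition derived from RFU relative to 100%-activity and blank controls. Run in triplicate; IC50 taken from concentration curves.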

The record followed here is ChEMBL document CHEMBL4364303 (Eur J Med Chem, 2019).

The structures appear in SMILES notation.

The inhibition in vivo is the drop in the measured response relative to a control, in per cent. Consider `Cc1nc(C)c(CN2CCN(C(=O)c3cc4cc(Cl)ccc4n3Cc3ccc(F)cc3)CC2)nc1C`, for which, in the data set on Mus musculus [1], the inhibition in vivo at 5 mg/kg stood at 48.3%.
`C[C@@H]1C[C@H]2[C@@H]3CCC4=CC(=O)C=C[C@]4(C)[C@@]3(F)[C@@H](O)C[C@]2(C)[C@@]1(O)C(=O)CO` [DEXAMETHASONE]: the inhibition in vivo at 0.5 mg/kg in the data set on Mus musculus [2] fell in the range of 46.8 to 63.8%.
`Cc1nc(C)c(CNC2CCN(C(=O)c3cc4cc(Cl)ccc4n3Cc3ccc(F)cc3)C2)nc1C` (configuration not stated): the inhibition in vivo at 5 mg/kg with Mus musculus [1] was determined as 49.4%.
Still for that read-out and setting: the value for `Cc1ccc(CN2CCN(C(=O)c3cc4cc(Cl)ccc4n3Cc3ccc(Cl)cc3)CC2)cc1` was 39.2%.
The IC50 is the midpoint of a concentration-inhibition curve. Higher therefore signals a need for much substance. In data set [3], `CC(c1cc2ccccc2s1)N(O)C(N)=O` (configuration not stated) [ZILEUTON] returned an IC50 of 38.9 nM.
Regarding `N#Cc1ccc(CN2CCN(C(=O)c3cc4cc(Cl)ccc4n3Cc3ccc(F)cc3)CC2)cc1`, the inhibition in vivo at 5 mg/kg in the data set with Mus musculus [1] was 35.4%.
Turning to `Cc1cncc(CN2CCN(C(=O)c3cc4cc(Cl)ccc4n3Cc3ccc(F)cc3)CC2)c1`, in the data set with Mus musculus [1], the inhibition in vivo at 5 mg/kg is 25.4%.
The same measure, in the same setting: the value for `Cc1nc(C)c(CNC2CCN(C(=O)c3cc4cc(Cl)ccc4n3Cc3ccc(Cl)cc3)C2)nc1C` (configuration not stated) was 42.5%; that for `COc1ccc2[nH]cc(CCNC(=O)c3cc4cc(Cl)ccc4n3Cc3ccc(Cl)cc3)c2c1` was 44.3%.
`COc1ccc2[nH]cc(CCNC(=O)c3cc4cc(Cl)ccc4n3Cc3ccc(F)cc3)c2c1`: the Activity result with RAW264.7 is reported as “Non-Toxic”. Also, the IC50 in data set [3] was determined as 66.1 nM; in data set [4] it was 407 nM. The inhibition in vivo at 5 mg/kg in the data set with Mus musculus [1] is 50%.
On to `O=C(c1cc2cc(Cl)ccc2n1Cc1ccc(F)cc1)N1CCN(Cc2ccccc2)CC1`, for which the inhibition in vivo at 5 mg/kg in the data set with Mus musculus [1] is 24%.
Same read-out and setting: the value for `O=C(c1cc2cc(Cl)ccc2n1Cc1ccc(Cl)cc1)N1CCN(Cc2ccc(C(F)(F)F)cc2)CC1` was 30.4%; that for `O=C(c1cc2cc(Cl)ccc2n1Cc1ccc(F)cc1)N1CCN(Cc2ccc(C(F)(F)F)cc2)CC1` was 27.8%; that for `O=C(c1cc2cc(Cl)ccc2n1Cc1ccc(F)cc1)N1CCN(Cc2ccc3c(c2)OCO3)CC1` was 34.2%.
On the same count and under the same terms, to `Cc1ccc(CN2CCN(C(=O)c3cc4cc(Cl)ccc4n3Cc3ccc(F)cc3)CC2)cc1` belongs 32.9%; to `O=C(c1cc2cc(Cl)ccc2n1Cc1ccc(Cl)cc1)N1CCN(Cc2ccc3c(c2)OCO3)CC1`, 32.9%.
As for `CN1CCN(C(=O)c2cc3cc(Cl)ccc3n2Cc2ccc(F)cc2)CC1`, the inhibition in vivo at 5 mg/kg with Mus musculus [1] was 36.7%.
`O=C(c1cc2cc(Cl)ccc2n1Cc1ccc(Cl)cc1)N1CCN(Cc2ccc(Cl)cc2)CC1`: the IC50 is 210 nM in data set [3] and 361 nM in data set [4]. The inhibition in vivo at 5 mg/kg in the data set with Mus musculus [1] stood at 40.5%.
In the case of `Cc1nc(C)c(CN2CCN(C(=O)c3cc4cc(Cl)ccc4n3Cc3ccc(Cl)cc3)CC2)nc1C`, the results for the IC50 in data set [3] and in data set [4] were 339 nM and 312 nM, respectively. The inhibition in vivo at 5 mg/kg with Mus musculus [1] is 64.9%.
`COc1ccc(CN2CCN(C(=O)c3cc4cc(Cl)ccc4n3Cc3ccc(F)cc3)CC2)cc1`: the Activity result with RAW264.7 is “Non-Toxic”. In addition, the IC50 came out at 83.5 nM in data set [3] and 195 nM in data set [4]. Besides, the inhibition in vivo at 5 mg/kg in the data set on Mus musculus [1] worked out at 43.1%.
In the case of `O=C(c1cc2cc(Cl)ccc2n1Cc1ccc(Cl)cc1)N1CCN(Cc2ccc(F)cc2)CC1`, in the data set on Mus musculus [1], the inhibition in vivo at 5 mg/kg came to 29.1%.
Regarding `Cc1cncc(CN2CCN(C(=O)c3cc4cc(Cl)ccc4n3Cc3ccc(Cl)cc3)CC2)c1`, the inhibition in vivo at 5 mg/kg in the data set on Mus musculus [1] worked out at 29.8%.
